Results collected from several papers.
Each line is one published result; the experiments were not run side by side. pEC50, pIC50: −log10 of the molar value.

SMILES	target or system	test	system	setting	measurement	value
CC(=O)N[C@H]1[C@@H](O[C@@H]2O[C@H](C[C@@H](O)[C@H]3O[C@@H](n4ccc(=O)[nH]c4=O)[C@H](O)[C@@H]3O)[C@H](O)[C@H](O)[C@H]2NC(=O)/C=C/CCCCCCCCCC(C)C)O[C@H](CO)[C@@H](O)[C@@H]1O	MDA-MB-453	cell growth or viability, WST-1	–	–	pIC50	6.80
CCN1CCN(Cc2ccc(Nc3nc4ccc(Oc5ccnc(NC(=O)C6CCN(C)CC6)c5)cc4n3C)cc2C(F)(F)F)CC1	Plasmodium falciparum	parasite growth, SYBR Green	3D7	blood stage	pEC50	6.68
CC(C)C[C@H](NC(=O)[C@H](CCC(=O)O)NC(=O)[C@H](CCCCN)NC(=O)[C@H](CCCCN)NC(=O)[C@H](CC(C)C)NC(=O)[C@H](CC(C)C)NC(=O)[C@H](CCCCN)NC(=O)[C@H](CCCCN)NC(=O)[C@H](CC(C)C)NC(=O)[C@H](CC(C)C)NC(=O)[C@H](CCCCN)NC(=O)[C@H](CCCCN)NC(=O)[C@H](CC(C)C)NC(=O)[C@@H](N)CC(C)C)C(N)=O	HCCC9810	cell growth or viability, CCK-8	–	–	pIC50	4.99
N=C(CC(O)c1cc2c(F)cc(F)cc2c2cc(C(F)(F)F)ccc12)Nc1ccccc1I (stereo not drawn)	Plasmodium falciparum	parasite growth, ELISA	3D7	72 h, blood stage	pIC50	7.96
C[C@@H]1CC[C@H]2[C@@H](C)C(=O)O[C@@H]3O[C@@]4(C)CC[C@@H]1[C@]32OO4	Plasmodium falciparum	parasite growth	K1	drug-resistant strain, blood stage	pIC50	9.22
N=C(CC(O)c1cc2c(F)cc(F)cc2c2cc(C(F)(F)F)ccc12)Nc1cccc(F)c1 (stereo not drawn)	Plasmodium falciparum	parasite growth, ELISA	3D7	72 h, blood stage	pIC50	8.68
CCN(CC)CCOc1ccc2c(c1)C(=O)c1cc(OCCN(CC)CC)ccc1-2	Plasmodium falciparum	parasite growth	K1	drug-resistant strain, blood stage	pIC50	6.30
N.N.[Cl][Pt][Cl]	RS4-11	cell growth or viability, ATP luminescence	–	10 µM, 72 h	inhibition	100%
COc1ccc2cc1Oc1ccc(cc1)C[C@H]1c3c(cc4c(c3Oc3cc5c(cc3OC)CCN(C)[C@@H]5C2)OCO4)CCN1C	Plasmodium falciparum	parasite growth	DD2	drug-resistant strain, blood stage	pIC50	6.87
CC(C)C[C@H](NC(=O)[C@H](CC(C)C)NC(=O)[C@H](CCCCN)NC(=O)[C@H](CCCCN)NC(=O)[C@H](CC(C)C)NC(=O)[C@H](CC(C)C)NC(=O)[C@H](CCCCN)NC(=O)[C@H](CCCCN)NC(=O)[C@H](CCC(=O)O)NC(=O)[C@H](CC(C)C)NC(=O)[C@H](CCCCN)NC(=O)[C@H](CCCCN)NC(=O)[C@H](CC(C)C)NC(=O)[C@@H](N)CC(C)C)C(N)=O	HCCC9810	cell growth or viability, CCK-8	–	–	pIC50	3.49
N#Cc1ccc(NC(=N)CC(O)c2cc3c(F)cc(F)cc3c3cc(C(F)(F)F)ccc23)cc1 (stereo not drawn)	Plasmodium falciparum	parasite growth, ELISA	3D7	72 h, blood stage	pIC50	7.61
CC(C)C[C@H](NC(=O)[C@H](CC(C)C)NC(=O)[C@H](CCCCN)NC(=O)[C@H](CCCCN)NC(=O)[C@H](CC(C)C)NC(=O)[C@H](CC(C)C)NC(=O)[C@H](CCCCN)NC(=O)[C@H](CCCCN)NC(=O)[C@H](CC(C)C)NC(=O)[C@H](CCC(=O)O)NC(=O)[C@H](CCCCN)NC(=O)[C@H](CCCCN)NC(=O)[C@H](CC(C)C)NC(=O)[C@@H](N)CC(C)C)C(N)=O	HCCC9810	cell growth or viability, CCK-8	–	–	pIC50	5.03
Cc1ccc(N(CC2=NCCN2)c2cccc(O)c2)cc1	Plasmodium falciparum	parasite growth	K1	drug-resistant strain, blood stage	pIC50	3.72
CC(C)C[C@H](NC(=O)[C@H](CC(C)C)NC(=O)[C@H](CCCCN)NC(=O)[C@H](CCCCN)NC(=O)[C@H](CC(C)C)NC(=O)[C@H](CCC(=O)O)NC(=O)[C@H](CCCCN)NC(=O)[C@H](CCCCN)NC(=O)[C@H](CC(C)C)NC(=O)[C@H](CC(C)C)NC(=O)[C@H](CCCCN)NC(=O)[C@H](CCCCN)NC(=O)[C@H](CC(C)C)NC(=O)[C@@H](N)CC(C)C)C(N)=O	HCCC9810	cell growth or viability, CCK-8	–	–	pIC50	4.61
N=C(CC(O)c1cc2c(F)cc(F)cc2c2cc(C(F)(F)F)ccc12)NCc1ccc(F)cc1 (stereo not drawn)	Plasmodium falciparum	parasite growth, ELISA	3D7	72 h, blood stage	pIC50	5.95
